Data set [1] relates to Mus musculus. Kind of data set: Thrombotic toxicity in ICR mouse assessed as tail bleeding time at 1.3 mmol/kg, ip after 60 mins. To be noted: in vivo, 1 h. It counts as organism-based. In outline:
(§1)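 Male ICR mice (25 ± 2 g) were kept one day on a 12/12 h light/dark cycle at 21 ± 2 °C. Each received a single i.p. dose of 1.30 mmol/kg in saline/DMSO/Tween-80 (0.2/0.01/0.02 ml), or the solvent only. The restrained mouse had 1 mm cut from the tail before dosing and at 5, 15, 30 and 60 min. Bleeding time (s) is reported as mean ± SD.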

A short description of data set [2]: Cardiovascular toxicity in rat aorta assessed as inhibition of noradrenaline-induced vasoconstriction at 5 mM relative to control. It counts as tissue-based. To be noted: isolated rat aorta. In outline: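 Rat aortic strips were contracted with noradrenaline, washed, stabilized for 30 min, and contracted again. At peak contraction, compound was added (final 5 × 10^-3 M) or vehicle alone. The relaxant response was recorded as percentage inhibition of the contraction.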

Data set [3] concerns Mus musculus. Kind of data set: Analgesic activity in ICR mouse assessed as pain threshold variation at 0.13 mmol/kg, ip after 150 mins by tail flick test. It counts as functional. In outline: (§2)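 Male ICR mice (25 ± 2 g), kept on a 12/12 h light/dark cycle at 21 ± 2 °C for one day before use. Each received a single i.p. injection in 0.2 ml saline + 0.01 ml DMSO + 0.02 ml Tween-80. Vehicle-only mice served as controls. Basal tail-flick threshold was measured four times (BPT). Thresholds were then read every 30 min for 150 min. PTV = (post-dose threshold − BPT)/BPT. n = 10, x ± SD.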

Data set [4] concerns Mus musculus. Nature of the data set: Analgesic activity in ICR mouse assessed as pain threshold variation at 0.13 mmol/kg, ip after 90 mins by tail flick test relative to control. It counts as functional. In outline:
as §2
A general note: In hot-plate and tail-flick tests a longer latency is read as antinociception.

Data set [5] deals with Mus musculus. Kind of data set: Analgesic activity in ICR mouse assessed as pain threshold variation at 0.13 mmol/kg, ip after 60 mins by tail flick test relative to control. It counts as functional. In outline:
as §2

The test system of data set [6] is Mus musculus. Nature of the data set: Thrombotic toxicity in ICR mouse assessed as tail bleeding time at 1.3 mmol/kg, ip after 15 mins. It counts as organism-based. The conditions noted are these: in vivo, 0.25 h. In outline: as §1
Data set [7] concerns Mus musculus. Kind of data set: Analgesic activity in ICR mouse assessed as pain threshold variation at 0.13 mmol/kg, ip after 30 mins by tail flick test relative to control. It counts as functional. In outline: as §2
For data set [8], the system named is Mus musculus. Kind of data set: Thrombotic toxicity in ICR mouse assessed as tail bleeding time at 1.3 mmol/kg, ip after 30 mins. It counts as organism-based. The conditions noted are these: in vivo, 0.5 h. In outline:
as §1

The test system of data set [9] is Mus musculus. Nature of the data set: Analgesic activity in ICR mouse assessed as pain threshold variation at 0.13 mmol/kg, ip after 120 mins by tail flick test. It counts as functional. In outline: as §2
Data set [10] has as its system Mus musculus. Kind of data set: Thrombotic toxicity in ICR mouse assessed as tail bleeding time at 1.3 mmol/kg, ip after 5 mins. It counts as organism-based. The conditions noted are these: in vivo. In outline: as §1

As for `COc1ccc(C2=NC(C)(C)C(C)(C)N2O)cc1OC`, the Activity in data set [1] turned out to be 118 s; in data set [3], 35.37%; in data set [4] it was 54.54%; in data set [5], 50.12%; in data set [6], 117 s; in data set [7], 50.9%. The figures for the Activity in data set [8], in [9] and in data set [10] were 118 s, 38.43% and 117 s, respectively. For the same molecule, in data set [2], the inhibition at 5000 µM worked out at 17.9%.

Turning to `CC1(C)N=C(c2ccc(Cl)c(Cl)c2)N(O)C1(C)C`, the Activity in [1] turned out to be 117 s; in [3] it was 50.62%; in [4] it was 41.9%; in data set [5] it was 21.43%; in [6] it was 118 s; in data set [7], 20.52%. In addition, the results for the Activity in data set [8], in data set [9] and in data set [10] were 118 s, 40.17% and 118 s, respectively. Also, the inhibition at 5000 µM in data set [2] turned out to be 22.8%.

Take `CC1(C)N=C(c2cccc(O)c2)N(O)C1(C)C`: the Activity turned out to be 119 s in data set [1]; 72.88% in data set [3]; 59.94% in data set [4]; 59.38% in data set [5]; 119 s in data set [6]; 50.69% in data set [7]. Moreover, the Activity was found to be 118 s in data set [8], 77.78% in data set [9] and 117 s in data set [10]. Further, the inhibition at 5000 µM in [2] turned out to be 46.3%.

Regarding `COc1ccc(C2=NC(C)(C)C(C)(C)N2O)c(OC)c1`, the Activity came out at 117 s in data set [1]; 37.89% in data set [3]; 44.96% in data set [4]; 44.85% in data set [5]; 118 s in data set [6]; 52.93% in [7]. The results for the Activity in [8], in data set [9] and in [10] were 119 s, 38.34% and 118 s, respectively. The inhibition at 5000 µM in data set [2] is 23.3%.

As to `CC1(C)N=C(c2ccc3c(c2)OCO3)N(O)C1(C)C`, the Activity in [1] worked out at 118 s; in data set [3], 60.22%; in data set [4], 67.15%; in data set [5] it was 68.46%; in data set [6], 119 s; in data set [7], 58.82%. Moreover, the Activity worked out at 119 s in data set [8], 59.77% in data set [9] and 120 s in data set [10]. Further, the inhibition at 5000 µM in [2] turned out to be 21.9%.

Regarding `COc1ccc(C2=NC(C)(C)C(C)(C)N2O)cc1`, the Activity in data set [1] amounted to 118 s; in data set [3], 46.74%; in data set [4], 66.49%; in data set [5], 76.13%; in [6], 118 s; in data set [7] it was 64.55%. The Activity in data set [8] came to 118 s; in [9], 65.23%; in data set [10], 119 s. The inhibition at 5000 µM in data set [2] amounted to 19.7%.

For the molecule `CN(C)c1ccc(C2=NC(C)(C)C(C)(C)N2O)cc1`, the Activity in [1] was 119 s; in [3], 31.27%; in data set [4], 40.17%; in data set [5], 39.44%; in data set [6], 117 s; in data set [7], 34.3%. The figures for the Activity in data set [8], in data set [9] and in data set [10] were 117 s, 37.34% and 117 s, respectively. Besides, the inhibition at 5000 µM in [2] was found to be 6.63%.

Consider `CC1(C)N=C(c2ccccc2[N+](=O)[O-])N(O)C1(C)C`, for which the Activity in [1] turned out to be 118 s; in data set [3], 40.04%; in data set [4] it was 45.93%; in [5], 45.14%; in [6], 119 s; in [7] it was 28.95%. For the same molecule, the Activity in [8] stood at 119 s; in [9], 50.91%; in data set [10] it was 119 s. In addition, the inhibition at 5000 µM in [2] stood at 30.2%.

Broadly, the inhibition is the change of the read-out against control, counted positive when it falls.

The values above are taken from ChEMBL document CHEMBL1156678, “A new class of analgesic agents toward prostacyclin receptor inhibition: synthesis, biological studies and QSAR analysis of 1-hydroxyl-2-substituted phenyl-4,4,5,5-tetramethylimidazolines” (Eur J Med Chem, 2008).
